High-throughput results (PubChem)
Runt-CBFb FRET: inhibitors of RUNX1 Runt–CBFb binding, primary screen, biochemical, FRET, Cerulean-Runt, Venus-CBFb, uHTS | Runt-related transcription factor 1 (Homo sapiens) + Core-binding factor subunit beta … | Cerulean-Runt/Venus-CBFb FRET ratio 530/480, 1 h | inhibition, % at 20 µM | 220,000 compounds, 0.46% hits;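 active = inhibition over about 50% at 20 µM in the single-dose screen, limit read from the data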;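 note: 0% = DMSO wells and 100% = excess unlabeled CBFb competitor control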
Target sequence (Q01196 whole entry, looked up): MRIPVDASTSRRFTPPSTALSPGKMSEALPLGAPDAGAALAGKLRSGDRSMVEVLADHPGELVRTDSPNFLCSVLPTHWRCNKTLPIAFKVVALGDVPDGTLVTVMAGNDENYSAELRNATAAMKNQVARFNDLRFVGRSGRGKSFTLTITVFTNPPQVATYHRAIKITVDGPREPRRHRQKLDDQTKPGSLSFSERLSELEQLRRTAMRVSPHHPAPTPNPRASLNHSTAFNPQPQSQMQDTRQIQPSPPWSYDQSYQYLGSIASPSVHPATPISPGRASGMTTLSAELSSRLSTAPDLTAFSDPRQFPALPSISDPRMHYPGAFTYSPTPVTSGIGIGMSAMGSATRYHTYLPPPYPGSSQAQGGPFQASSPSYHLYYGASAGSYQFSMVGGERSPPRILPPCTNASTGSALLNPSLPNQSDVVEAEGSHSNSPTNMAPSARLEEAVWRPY
Target sequence (Q13951 whole entry, looked up): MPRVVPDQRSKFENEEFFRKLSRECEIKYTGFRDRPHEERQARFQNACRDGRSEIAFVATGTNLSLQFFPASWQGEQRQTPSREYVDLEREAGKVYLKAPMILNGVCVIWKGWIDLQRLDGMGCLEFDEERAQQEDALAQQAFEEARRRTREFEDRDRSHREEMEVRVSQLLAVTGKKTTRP
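System: Cerulean-labeled Runt domain protein | Quantity: 100 nM of each labeled protein | Schedule: 1 h compound exposure, room temperature | Detection: Fluorescence energy transfer, 422 nm excitation, 530/480 nm emission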
RanGTP-Imp inh: inhibitors of RanGTP-importin-beta interaction, primary screen, biochemical, FRET, CFP-Ran, YFP-importin-beta, homogeneous; cell-free CFP-Ran/YFP-importin-beta FRET ratio; AID 2216, 2009; Ran GTPase (GTP-bound) - importin-beta complex; inhibition, % (no concentration beside the values); 300,000 compounds, 1.1% hits;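 active = more than half of the replicate wells show a fall in the fluorescence ratio signal beyond about 16%, limit read from the data, passing the limit was not always enough; inconclusive = exactly half of the replicate wells pass the set limit; inactive = fewer than half of replicates pass the limit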;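 note: 0% = DMSO wells and 100% = Ran loaded with GDP instead of GTP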
Rce1 inh: yeast Rce1p protease inhibitors, primary screen, biochemical, fluorescence, cell-free homogeneous | yeast membranes, quenched prenylated peptide cleavage fluorescence | 290,000 compounds, 0.27% hits | calls only | AID 2563, 2010;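 active = fall in fluorescence gain of 50% or more versus controls, with final raw signal at or below 3038400; inconclusive = same 50% fall but final raw signal above 3038400; inactive = fall in fluorescence gain under 50%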;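 note: plate controls were neutral control wells for no effect and wells lacking membranes for full effect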
Runt-SMMHC FRET: inhibitors of RUNX1 Runt–CBFb-SMMHC binding, primary screen, biochemical, FRET, Cerulean-Runt, Venus-CBFb-SMMHC, uHTS | Runt-related transcription factor 1 (Homo sapiens) + Core-binding factor subunit beta … | Cerulean-Runt/Venus-CBFb-SMMHC FRET ratio 530/480, 1 h | inhibition, % at 20 µM | 220,000 compounds, 0.74% hits | AID 1434, 2008;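 active = mean inhibition across duplicate retests at 20 µM reaching about 50%, limit read from the data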;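 note: 0% = DMSO wells and 100% = wells with excess untagged CBFb-SMMHC; inhibitors lower the FRET ratio by blocking Runt binding to CBFb-SMMHC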
Vif imaging: HIV Vif self-association inhibitors, primary screen, imaging, HEK293T, single point; AID 602346, 2012; inhibition, % at 7.49 µM; 340,000 compounds, 0.35% hits; HEK293T cells, Vif self-association by quenched fluorescence, 24 h; in the data active = inhibition above about 50%, passing the limit was not always enough; inconclusive = no clear call, values can overlap the other calls; inactive = below about 31%
Active calls of the source: *; i = inactive; ? = inconclusive; · = no result given; + = active, no number. Compounds with a hit are over-represented: about 1.7% of the library has one in this group of screens.

SMILES	Runt-CBFb FRET	RanGTP-Imp inh	Rce1 inh	Runt-SMMHC FRET	Vif imaging
Cc1nc2c(C(=O)N3CCN(C)CC3)cnn2c(C)c1Cc1ccc(Cl)cc1	2	?	+	0	-13
CCCCCCc1cc2cc(C(N)=O)c(=N)oc2cc1O	20	168*	i	59*	·
O=C(CNc1cc(S(=O)(=O)N2CCOCC2)ccc1N1CCCC1)NCc1ccco1	0	-1	i	-4	-4
Cc1cc(C)nc(SCC(=O)NC2=NN=C(c3ccc(Br)cc3)CS2)n1	·	38*	i	36	-14
COc1ccc(OC)c(NC(=O)COC(=O)CN2C(=O)NC3(CCCC3)C2=O)c1	·	·	·	·	4
Cc1ccc(Cn2cccc(-c3nc4ccccc4s3)c2=O)cc1	50	?	i	134*	-4
CC1CN(Cc2cc(=O)oc3cc(O)c(Cl)cc23)CC(C)O1 (stereo unspecified)	·	61*	i	·	24
COc1ccc(CCNC(=O)c2ccc(NC(=O)CC3SC(N4CCCCC4)=NC3=O)cc2)cc1 (stereo unspecified)	·	·	·	·	-3
COc1ccccc1CNC(=O)CCN1C(=O)c2ccccc2C1=O	·	0	i	·	-3
COc1ccc2c(c1)NC(c1cc(Cl)cc(Cl)c1O)c1cccn1-2 (stereo unspecified)	13	·	·	-6	1
C/C(=N\Nc1nc(-c2cc(C)ccc2C)cs1)c1cc2ccccc2oc1=O	-2	3	i	-7	2
Cc1ccn2c(=O)nc(SCC(=O)NC3CCCC3)nc2c1	·	18*	i	·	1
CCOC(=O)c1ccc(Nc2ccc([N+](=O)[O-])cn2)cc1	-41	19*	i	-35	0
Cc1cc(/C=N/NC(N)=S)c(O)c(/C=N/NC(N)=S)c1	-137	60*	i	43	-3
C=C(C)c1cccc(C(C)(C)NC(=O)Nc2ccc(OC)nc2)c1	·	10	i	·	12
Cc1[nH]nc2c1C(c1c[nH]c3ccccc13)C(C#N)=C(N)O2 (stereo unspecified)	-3	6	i	-2	5
COc1cc(C(=O)NCc2ncccc2C)ccc1OC1CCN(C(C)=O)CC1	·	4	i	·	-7
O=c1c2ccccc2nc(/C=C/c2ccc([N+](=O)[O-])o2)n1CCCO	2	-3	i	-7	+
COc1cc(C(=O)NCC(=O)N/N=C/c2ccccn2)cc(OC)c1OC	1	2	i	5	10
O=C(COC(=O)Cc1cccc(C(F)(F)F)c1)NC1CCS(=O)(=O)C1 (stereo unspecified)	·	-4	i	·	-8
O=C1CCc2cc(S(=O)(=O)Nc3ccccc3)cc3c2N1CC3	·	7	i	·	7
O=C(O)c1ccccc1C(=O)Nc1ccccc1	7	2	i	-3	8
CCOC(=O)C1CCN(CCC(=O)Nc2ccc(Br)c(C)c2)CC1	·	6	i	·	-1
CC(C)Sc1nsc2nc(=O)c(/C=C3\C=Nc4ccccc43)c(N)n12	18	33*	i	59*	2
COc1cc(NC(=O)Nc2nnc([C@H]3C[C@H](O)[C@@H](CO)O3)s2)cc(OC)c1OC	·	·	·	·	19
SMILES	Runt-CBFb FRET	RanGTP-Imp inh	Rce1 inh	Runt-SMMHC FRET	Vif imaging
Cc1ccc(CNC(=O)C2CCC(=O)N(CCc3cccc(F)c3)C2)cc1 (stereo unspecified)	·	1	i	·	-4
Cc1ccc(CNCCCSc2ncccn2)cc1	·	-2	i	·	60*
C/C(=N/Nc1nc(C)c(C)s1)c1cccc([N+](=O)[O-])c1	·	3	i	·	-1
c1ccc(-n2nnnc2SCc2cn3cccnc3n2)cc1	1	3	+	-2	-2
COc1cc(-c2nc3ccccn3c2/N=C/c2cccc(OC)c2O)ccc1O	1	3	+	-14	5
CN1Cc2sc(N)c(C#N)c2CC1(C)C	89*	117*	i	82*	-1
Cc1ccc(C(=O)N2CCN(c3cnn(C)c(=O)c3Cl)CC2)cc1	1	-8	i	-2	·
c1nc2n(n1)C1=C(CCCC1)C1(CCCCC1)N2	-1	15*	i	0	2
Cc1cc2c(C)cc(=O)oc2c2c1NCCC2	17	10	i	60*	5
O=C1CCCCN1CCC(=O)N1CCCC(N2CCN(c3ccccc3)CC2)C1 (stereo unspecified)	·	0	i	·	20
Cc1c(O)ccc2c(CN3CCN(C/C=C/c4ccccc4)CC3)cc(=O)oc12	44	52*	i	81*	-1
Cc1cc(NC(=O)c2cncc(Br)c2)ccc1NC(=O)c1cc2ccccc2o1	·	4	i	·	104*
COC(=O)C1=CN(Cc2ccc(C)cc2)C=C(C(=O)OC)C1c1cc(OC)c(OC)c(OC)c1	·	8	i	·	-3
Cc1cc(=O)oc2cc(OCc3cc4c(cc3Cl)OCO4)ccc12	-3	-3	i	3	40*
CCCOc1ccc(-c2cn3ccccc3n2)cc1[N+](=O)[O-]	-6	1	i	1	10
CNC(=O)/C(C#N)=C/c1cn(CC(=O)NCc2ccco2)c2ccccc12	1	2	i	1	-4
COc1cccc(N2CC(=O)N(NC(=O)c3sc4nc(C)cc(C)c4c3N)CC2=O)c1	4	16*	i	2	-1
COc1ccc(SCCCn2c(=O)c3c(ncn3C)n(C)c2=O)cc1	·	-7	i	·	2
COc1ccccc1-c1cc(C(F)(F)F)n2ncc(S(=O)(=O)c3ccccc3)c2n1	16	1	+	48	-17
O=C(CCCn1c(=S)[nH]c2ccccc2c1=O)N1CCN(c2cccc(Cl)c2)CC1	-1	8	i	-2	107*
COc1ccc(C(CNC(=O)C(=O)NC2CCCC2)N2CCN(C)CC2)cc1 (stereo unspecified)	·	4	i	·	-10
Cc1ccc2nc(N3CCN(CCO)CC3)nc(-c3ccccc3)c2c1	·	?	i	·	·
CN(C)/C=C1/Sc2ccccc2C1=O	28	19*	i	62	7
CCn1c(=N)c(C(=O)OC)cc2c(=O)n3ccccc3nc21	27	·	·	40	·
CSc1nc2ccccc2cc1/C=C(\C#N)c1cccc(Cl)c1	3	-1	i	15	63*
CCC(C)(C)c1ccc(OCCCC[n+]2ccc(C)cc2)c(C(C)(C)CC)c1	-1	2	i	-2	·
